According to ChEMBL document CHEMBL4373657, “Derivatives of a new heterocyclic system - pyrano[3,4-c][1,2,4]triazolo[4,3-a]pyridines: synthesis, docking analysis and neurotropic activity” (Medchemcomm, 2019):
The source made the active and inactive calls. No cut-off for these calls is given here.

Key:
[1] = test system: Mus musculus; experiment: Antidepressant activity in mouse assessed as latent period of first immobilization at 50 mg/kg, ip measured for 6 mins by forced swimming test (reference value: 92 secs); format: functional
In short: (§1)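 Each mouse swam in a glass container (22 cm high, 14 cm diameter) one-third filled with water, under natural light. Over 6 min, latency to first immobilization, total immobilization time and total active swimming time were recorded.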

[2] = test system: Rattus norvegicus; experiment: Antianxiety activity in Wistar rat assessed as vertical movement of animals at 50 mg/kg, ip measured for 5 mins by open field test; format: functional, organism-based
In short: (§2)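 Male Wistar rats (120–140 g), n = 8 per compound, control and reference. Single i.p. dose of 50 mg kg–1 as a suspension in methylcarboxycellulose with Tween-80; controls received emulsifier. Daytime, natural light. Over 5 min, horizontal movements, rearings (vertical movements) and cell sniffings were counted.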

[3] = test system: Mus musculus; experiment: Sedative activity in mouse assessed as time spent in center at 50 mg/kg, ip measured for 5 mins by elevated plus maze test (reference value: 21.8 secs); format: functional
[4] = test system: Mus musculus; experiment: Antidepressant activity in mouse assessed as total time of active swimming at 50 mg/kg, ip measured for 6 mins by forced swimming test (reference value: 282 secs); format: functional; in short: as §1
[5] = test system: Mus musculus; experiment: Anticonvulsant activity in ip dosed mouse assessed as reduction in PTZ-induced clonic seizures administered 45 mins before PTZ stimulation; format: functional
In short: (§3)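 Outbred mice (18–22 g), 8 per dose. Compounds given i.p. at 10–100 mg kg–1 as a carboxymethylcellulose/Tween-80 suspension, 45 min before s.c. pentylenetetrazole 90 mg kg–1; controls received emulsifier. Endpoint was prevention of clonic seizures. ED50 was derived by Litchfield–Wilcoxon probit analysis.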

[6] = Protection index, ratio of TD50 for neurotoxicity in ip dosed mouse to ED50 for anticonvulsant activity in ip dosed mouse; format: toxicity, organism-based; conditions: in vivo, read-out: Ratio TD50/ED50
[7] = test system: Mus musculus; experiment: Anticonvulsant activity in mouse assessed as MES-induced tonic seizures at 10 to 100 mg/kg, ip administered 45 mins before electrical stimulation; format: functional, organism-based
In short: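 Mice, 8 per dose. Compounds given i.p. at 10, 25, 50, 75 or 100 mg kg–1 in carboxymethylcellulose/Tween-80 suspension, 45 min before maximal electroshock (50 mA, 0.2 s, 50 imp s–1); controls received emulsifier. Endpoint was prevention of the tonic-extensor phase.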

[8] = test system: Mus musculus; experiment: Antianxiety activity in mouse assessed as increase in time spent in open arms at 50 mg/kg, ip measured for 5 mins by elevated plus maze test; format: functional
[9] = Neurotoxicity in ip dosed mouse assessed as myorelaxation measured for 2 mins by rotarod test; format: toxicity, organism-based; conditions: in vivo
In short: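 Mice were placed on a corrugated rubber-coated metal rod rotating at 5 rpm, and the number staying on for 2 min was counted. TD50 was derived by Litchfield–Wilcoxon probit analysis.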

[10] = test system: Rattus norvegicus; experiment: Antianxiety activity in Wistar rat assessed as horizontal movement of animals at 50 mg/kg, ip measured for 5 mins by open field test; format: functional, organism-based; in short: as §2
[11] = test system: Mus musculus; experiment: Anticonvulsant activity in mouse assessed as proportion of animals displaying reduction in PTZ-induced clonic seizures at 50 mg/kg, ip administered 45 mins before PTZ stimulation relative to control; format: functional; set-up: scale not given: the % may be the effect or the level left; in short: as §3
[12] = test system: Mus musculus; experiment: Antianxiety activity in mouse assessed as time spent in closed arms at 50 mg/kg, ip measured for 5 mins by elevated plus maze test (reference value: 278.2 secs); format: functional
[13] = Neurotoxicity in mouse assessed as motor coordination at 50 to 100 mg/kg, ip by rotarod test; format: toxicity, organism-based; conditions: in vivo
In short: (§4)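 Mice dosed i.p. at 50–100 mg kg–1; reference drugs given at effective anticonvulsant doses. Mice were placed on a corrugated rubber-coated metal rod rotating at 5 rpm, and the number staying on for 2 min was counted. TD50 was derived by Litchfield–Wilcoxon probit analysis.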

[14] = Neurotoxicity in ip dosed mouse assessed as maximum tolerated dose by rotarod test; format: toxicity, organism-based; conditions: in vivo
In short: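 Mice given compounds i.p. at […] to 1800 mg/kg to establish the maximal tolerated dose.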

[15] = test system: Mus musculus; experiment: Anticonvulsant activity in mouse assessed as reduction in PTZ-induced clonic seizures at 25 mg/kg, ip administered 45 mins before PTZ stimulation; format: functional, organism-based; in short: as §3
[16] = test system: Mus musculus; experiment: Anticonvulsant activity in mouse assessed as MES-induced […] seizures at 10 to 100 mg/kg, ip administered 45 mins before electrical stimulation; format: functional, organism-based
[17] = test system: Rattus norvegicus; experiment: Antianxiety activity in Wistar rat assessed as increase in number of sniffing cell examinations at 50 mg/kg, ip measured for 5 mins by open field test; format: functional, organism-based; in short: as §2
[18] = Neurotoxicity in mouse assessed as myorelaxation at 50 to 100 mg/kg, ip measured for 2 mins by rotarod test; format: toxicity, organism-based; conditions: in vivo; in short: as §4
[19] = test system: Mus musculus; experiment: Antidepressant activity in mouse assessed as total time of immobilization at 50 mg/kg, ip measured for 6 mins by forced swimming test (reference value: 81 secs); format: functional; in short: as §1
[20] = test system: Mus musculus; experiment: Antidepressant activity in mouse assessed as total time of immobilization at 2 mg/kg, ip measured for 6 mins by forced swimming test (reference value: 81 secs); format: functional
In short: (§5)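 Mice swum in a glass cylinder (height 22 cm, diameter 14 cm) one-third filled with water, under natural light. Latency to first immobility, total immobility and total active swimming recorded over 6 min after i.p. dosing; controls given emulsifier.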

[21] = test system: Rattus norvegicus; experiment: Antianxiety activity in Wistar rat assessed as increase in number of sniffing cell examinations at 2 mg/kg, ip measured for 5 mins by open field test; format: functional, organism-based
In short: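 Male Wistar rats (120–140 g), 8 per group, dosed i.p. as suspension in carboxymethylcellulose with Tween-80; controls given emulsifier. Horizontal movements, rearings and sniffing of cells counted over 5 min in daylight with natural light.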

[22] = test system: Mus musculus; experiment: Sedative activity in mouse assessed as time spent in center at 2 mg/kg, ip measured for 5 mins by elevated plus maze test (reference value: 21.8 secs); format: functional
In short: (§6)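 Mice placed at the junction of a raised cruciform maze (two open, two closed opposed arms) facing an open arm. Entries into and time spent in each arm and the centre recorded for 5 min by video tracking and an observer. Compound given i.p. beforehand; controls given emulsifier; P ≤ 0.05.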

[23] = test system: Mus musculus; experiment: Antidepressant activity in mouse assessed as latent period of first immobilization at 2 mg/kg, ip measured for 6 mins by forced swimming test (reference value: 92 secs); format: functional; in short: as §5
[24] = test system: Mus musculus; experiment: Antianxiety activity in mouse assessed as increase in time spent in open arms at 2 mg/kg, ip measured for 5 mins by elevated plus maze test; format: functional; in short: as §6
[25] = test system: Mus musculus; experiment: Antidepressant activity in mouse assessed as total time of active swimming at 2 mg/kg, ip measured for 6 mins by forced swimming test (reference value: 282 secs); format: functional; in short: as §5
[26] = test system: Mus musculus; experiment: Antianxiety activity in mouse assessed as time spent in closed arms at 2 mg/kg, ip measured for 5 mins by elevated plus maze test (reference value: 278.2 secs); format: functional; in short: as §6
[27] = test system: Mus musculus; experiment: Anticonvulsant activity in mouse assessed as proportion of animals displaying reduction in PTZ-induced clonic seizures at 200 mg/kg, ip administered 45 mins before PTZ stimulation relative to control; format: functional; set-up: scale not given: the % may be the effect or the level left
[28] = Neurotoxicity in mouse assessed as myorelaxation at 100 to 200 mg/kg, ip measured for 2 mins by rotarod test; format: toxicity, organism-based; conditions: in vivo
In short: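 Mice placed on a rubber-coated metal rod rotating at 5 rpm, dosed i.p. Count of animals able to stay on the rod for 2 min. TD50 derived by Litchfield–Wilcoxon probit analysis. Reference drugs given at effective anticonvulsant doses.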

[29] = test system: Mus musculus; experiment: Antianxiety activity in mouse assessed as decrease in number of entries into closed arms at 50 mg/kg, ip measured for 5 mins by elevated plus maze test; format: functional, organism-based
[30] = test system: Mus musculus; experiment: Antidepressant activity in mouse assessed as total time of active swimming at 5 mg/kg, ip measured for 6 mins by forced swimming test (reference value: 282 secs); format: functional; in short: as §1
[31] = test system: Mus musculus; experiment: Antidepressant activity in mouse assessed as total time of immobilization at 5 mg/kg, ip measured for 6 mins by forced swimming test (reference value: 81 secs); format: functional; in short: as §1
[32] = test system: Mus musculus; experiment: Antidepressant activity in mouse assessed as latent period of first immobilization at 5 mg/kg, ip measured for 6 mins by forced swimming test (reference value: 92 secs); format: functional; in short: as §1

Structure (SMILES) | Time [1] [s] | Activity [2] | Time [3] [s] | Time [4] [s] | ED50 [5] [mg/kg] | selectivity ratio [6] | Activity [7] | Time [8] [s] | TD50 at 2 min [9] [mg/kg] | Activity [10] | Activity [11] [%] | Time [12] [s] | Activity [13] | MTD [14] [mg/kg] | anticonvulsant activity (active/inactive) [15] | Activity [16] | Activity [17] | Activity [18] | Time [19] [s] | other results
CCOC(=O)C(Sc1nnc2c3c(c(C#N)c(Nc4ccccc4)n12)CC(C)(C)OC3)c1ccccc1 (configuration not stated) | 156 | inactive | 95 | 284 | 44 | 11.8 | inactive | 6 | 520 | inactive | 60 | 199 | Non-Toxic | 1200 | Active | inactive | Active | Non-Toxic | 76 | –
CN1C(=O)CN=C(c2ccccc2)c2cc(Cl)ccc21 [DIAZEPAM] | – | – | – | – | 0.5 | – | inactive | – | – | – | – | – | – | 200 | – | inactive | – | – | – | Time [20]: 24 s; Activity [21]: Active; Time [22]: 42.5 s; Time [23]: 174 s; Time [24]: 57 s; Time [25]: 336 s; Time [26]: 257.5 s
CCC1(C)CC(=O)NC1=O (configuration not stated) [ETHOSUXIMIDE] | – | – | – | – | – | – | inactive | – | – | – | – | – | – | 1000 | – | inactive | – | – | – | Activity [27]: 60%; Activity [28]: Non-Toxic
CC1(C)Cc2c(C#N)c(Nc3ccccc3)n3c(SCC(=O)N(c4ccccc4)c4ccccc4)nnc3c2CO1 | 162 | inactive | 79 | 317 | 21 | 27.6 | inactive | 88 | 580 | inactive | 80 | 133 | Non-Toxic | 1250 | Active | inactive | Active | Non-Toxic | 43 | –
CC1(C)Cc2c(C#N)c(Nc3ccccc3)n3c(SCC(=O)c4cccc([N+](=O)[O-])c4)nnc3c2CO1 | 147 | inactive | 51 | 276 | 36 | 13.6 | inactive | 8 | 490 | inactive | 60 | 241 | Non-Toxic | 1000 | Active | inactive | Active | Non-Toxic | 84 | inhibition [29]: Active
Cc1ccc(Nc2c(C#N)c3c(c4nnc(SCC(=O)N(c5ccccc5)c5ccccc5)n24)COC(C)(C)C3)cc1 | – | inactive | 58 | – | 45 | 13.5 | inactive | 6.2 | 610 | inactive | 60 | 242 | Non-Toxic | 1750 | Active | inactive | Active | Non-Toxic | – | Time [30]: 254 s; Time [31]: 106 s; Time [32]: 129 s
CC1(C)Cc2c(C#N)c(Nc3ccccc3)n3c(SCCCc4ccccc4)nnc3c2CO1 | 139 | inactive | 67 | 245 | 23 | 24 | inactive | 10 | 560 | inactive | 60 | 223 | Non-Toxic | 1250 | Active | inactive | Active | Non-Toxic | 115 | inhibition [29]: Active
COc1ccc(CSc2nnc3c4c(c(C#N)c(Nc5ccc(C)cc5)n23)CC(C)(C)OC4)cc1 | 158 | inactive | 88 | 289 | 44 | 13.6 | inactive | 11.4 | 600 | inactive | 60 | 200.6 | Non-Toxic | 1500 | Active | inactive | Active | Non-Toxic | 71 | –
